# Source: PubChem (several laboratories)
# Scp1 inh – blocks human Scp-1 phosphatase activity | Recombinant Scp1, phosphopeptide, malachite green phosphate absorbance | inhibition, % at 20 µM | 340,000 tested, 0.88% active | AID 493091;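 active = inhibition above about 50% at 20 µM, limit read from the data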
#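 System: truncated SCP-1 phosphatase (76-261aa); medium: Tris acetate buffer pH 5.5 with MgCl2 and Tween-20; incubation: 45 min room-temperature reaction, 5 min colour, 30 min stabiliser; compound: single 20 µM dose, 1% DMSO; reagent: Phosphorylated 17-residue peptide substrate; read-out: % inhibition at 20 µM; technique: colorimetric free-phosphate detection, absorbance 630 nm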
# DNMT1 block – DNMT1 (human) enzyme inhibition | P26358 | DNMT1 molecular beacon, Hinp1I cleavage, fluorescence | inhibition (reported as % activation of signal), % at 10 µM | 360,000 tested, 0.83% active; in the data active = inhibition above about 50%
# Target sequence (P26358 504-1616 limits assumed): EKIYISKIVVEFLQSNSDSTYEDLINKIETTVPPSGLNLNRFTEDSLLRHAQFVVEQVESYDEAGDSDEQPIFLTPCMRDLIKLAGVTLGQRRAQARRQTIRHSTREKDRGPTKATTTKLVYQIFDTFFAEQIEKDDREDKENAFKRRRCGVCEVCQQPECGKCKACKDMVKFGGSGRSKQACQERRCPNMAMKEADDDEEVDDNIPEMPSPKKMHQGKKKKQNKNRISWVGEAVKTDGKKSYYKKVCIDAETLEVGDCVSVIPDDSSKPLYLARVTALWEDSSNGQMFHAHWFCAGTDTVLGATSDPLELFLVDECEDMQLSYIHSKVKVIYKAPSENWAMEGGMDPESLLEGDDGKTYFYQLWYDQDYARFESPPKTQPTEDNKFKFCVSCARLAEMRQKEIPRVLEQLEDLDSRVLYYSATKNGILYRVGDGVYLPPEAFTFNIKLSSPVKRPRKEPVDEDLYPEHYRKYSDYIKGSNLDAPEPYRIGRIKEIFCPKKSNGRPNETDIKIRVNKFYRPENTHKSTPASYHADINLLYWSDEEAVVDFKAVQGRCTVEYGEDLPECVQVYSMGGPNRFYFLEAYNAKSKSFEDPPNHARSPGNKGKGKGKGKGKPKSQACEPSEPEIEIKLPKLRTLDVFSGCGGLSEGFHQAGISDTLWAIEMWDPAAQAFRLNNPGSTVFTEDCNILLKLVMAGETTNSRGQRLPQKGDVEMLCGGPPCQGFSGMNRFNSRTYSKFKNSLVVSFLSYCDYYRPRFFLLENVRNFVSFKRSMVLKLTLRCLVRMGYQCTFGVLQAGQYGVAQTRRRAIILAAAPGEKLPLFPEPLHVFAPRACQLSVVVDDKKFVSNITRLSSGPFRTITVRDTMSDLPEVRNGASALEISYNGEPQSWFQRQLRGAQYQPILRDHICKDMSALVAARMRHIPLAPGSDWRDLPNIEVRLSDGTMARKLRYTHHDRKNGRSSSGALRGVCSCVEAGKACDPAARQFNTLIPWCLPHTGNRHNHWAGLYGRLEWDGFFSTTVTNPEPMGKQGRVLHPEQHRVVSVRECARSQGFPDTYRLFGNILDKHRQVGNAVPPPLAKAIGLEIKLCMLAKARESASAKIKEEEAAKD
# SUMO1 PPI mod – SUMO1-SIM interaction modulation; AID 602429; P63165; SUMO1 binding to a labelled peptide, TR-FRET, 1 h; 360,000 tested, 0.33% active; inhibition, % at 20 µM; in the data active = inhibition above about 37%
# LMPTP block – LMPTP (human) inhibition; recombinant LMPTP-A, OMFP fluorogenic substrate, fluorescence intensity; inhibition, % at 20 µM; 360,000 tested, 0.22% active; AID 651560;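 active = compounds that cut the enzyme signal by at least half of the control window in the single-dose screen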
#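 Test system: LMPTP-A phosphatase enzyme. Amount: LMPTP-A at 0.625 nM final in the reaction. Reagent: OMFP substrate, 400 µM final. Times: 50 min at room temperature. Signal: endpoint fluorescence intensity from OMFP dephosphorylation. Read-out basis: % inhibition. Benchmarks: no-enzyme and uninhibited controls.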
# STEP block – STEP (human) phosphatase inhibition; 360,000 tested, 0.25% active; recombinant STEP, OMFP fluorogenic substrate, fluorescence; AID 588621; inhibition, % at 20 µM; P54829;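 active = inhibition at 20 µM, scaled per plate between control wells, above about 37%, limit read from the data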
#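 medium = Bis-Tris buffer pH 6.0, 2.5 mM DTT, 0.005% Tween 20 | test system = STEP (striatal-enriched tyrosine phosphatase) enzyme, cell-free | measure = normalized % inhibition | compound dosing = 20 µM, 1% DMSO | also added = 25 µM OMFP | schedule = reaction 20 min, ambient temperature | measured by = fluorescence read at 480 nm ex / 540 nm em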
# CFTR F508del cor – CFTR F508del correction in bronchial cells. CFBE cells, YFP halide quenching; stimulated with forskolin plus potentiator P3; % fluorescence drop versus neutral controls. activity (quench increase), % at 7.58 µM. AID 720511. 350,000 tested, 0.36% active;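 active = mean added fluorescence quench of at least 8% versus neutral control, with both replicates also reaching 8%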;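 note: cells transiently co-express mutant CFTR-F508del with the halide-sensitive YFP; corrector assay measuring rescue of mutant channel to the surface after 24 h compound exposure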
# Hits are given with their value; - = inactive; . = not tested or not shown; ! = a repeat was not active. This is a sample that favours compounds with a hit; in the whole collection about 1.6% have one here.
SMILES,Scp1 inh,DNMT1 block,SUMO1 PPI mod,LMPTP block,STEP block,CFTR F508del cor
C/C(N)=C(/C#N)C(=O)COc1ccc(Cl)cc1Cl,-,-,60.9,-,-,-
Nc1ccn([C@H]2C[C@H](O)[C@@H](CO)O2)c(=O)n1,-,-,-,-,-,8.0!
CC(C)[C@H]1CN=C2N(C[C@H](C)NC(=O)CCC3CCCCC3)[C@H](Cc3ccc(O)cc3)CN21,-,-,53,-,-,-
C=CCN(CC=C)C(=S)Nc1ccc(OC)c(OC)c1,-,-,-,-,-,13
CCOC(=O)c1[nH]c(C)c(/C(O)=C2\C(=O)C(=O)N(CCCN3CCOCC3)C2c2cccs2)c1C (stereo unspecified),-,-,-,-,-,15.1
C[C@@H]1CN([C@H](C)CO)C(=O)c2cccc(NS(=O)(=O)c3ccc(Cl)cc3)c2O[C@H]1CN(C)C(=O)Nc1ccc(C(F)(F)F)cc1,.,.,.,.,.,-
COc1ccc(Nc2oc(COc3ccc(Cl)cc3)nc2C#N)cc1,-,-,42,-,-,.
O=C(C[C@H]1C[C@H]2c3cc(NC(=O)c4cccnc4)ccc3O[C@H]2[C@@H](CO)O1)NC1CCCC1,.,.,.,.,.,-
COc1ccc(C#Cc2c(-c3ccccc3)n(C)c3ccccc23)cc1,-,-,-,-,-,-
C[C@H](CO)N1C[C@H](C)[C@H](CN(C)S(C)(=O)=O)OCCCC[C@H](C)Oc2ccc(NC(=O)Nc3ccccc3)cc2C1=O,.,.,.,.,.,-
COc1ccc(CNC(=O)c2c(C)oc3c2C(=O)c2ccccc2C3=O)cc1,-,-,-,-,-,11.8
CCc1cccc(NC(=O)C2CCCN2S(=O)(=O)c2ccc3c(c2)n(C)c(=O)c(=O)n3C)c1 (stereo unspecified),-,-,-,-,-,-
CC(=O)Nc1ccc(NC(=O)c2cc(-c3ccc(C)cc3O)n[nH]2)cc1,-,-,74.4,-,-,-
COc1ccc([C@H]2C[C@H](O)[C@@H](n3cc(-c4ccc(F)cc4)nn3)CN2Cc2cccs2)cc1,.,-,-,-,-,8.1
CC(C)NC(=O)N(C)C[C@@H]1Oc2ccc(NC(=O)CCCCCC(=O)Nc3ccccc3N)cc2C(=O)N([C@@H](C)CO)C[C@@H]1C,.,.,.,.,.,-
C[C@H](O)[C@@]1(O)CC[C@H]2[C@@H]3CC[C@@H]4C[C@H](O)CC[C@]4(C)[C@H]3CC[C@@]21C,-,-,-,-,-,-
CC(C)NC(=O)Nc1ccc2c(c1)C(=O)N([C@H](C)CO)C[C@@H](C)[C@H](CN(C)Cc1ccc3c(c1)OCO3)OCCCC[C@@H](C)O2,.,.,.,.,.,-
CCOc1ccc(N(CC)C(=O)COc2cc(=O)n(C)c3ccccc23)cc1,-,-,-,-,-,8.8
C[n+]1c(/C=C/c2ccc3c(c2)OCO3)ccc2ccccc21,105,-,-,-,-,-
C[C@@H]1CN([C@H](C)CO)C(=O)c2cc(C#CC3CC3)cnc2O[C@H]1CN(C)Cc1ccccn1,.,.,.,.,.,-
CCCNC(=O)C[C@@H]1CC[C@@H]2[C@H](COc3ccc(NC(=O)Nc4ccccc4F)cc3C(=O)N2C)O1,.,.,.,.,.,-
Cc1cc(C(=O)Nc2cccc3c2O[C@H](CN(C)S(=O)(=O)c2ccc(F)cc2)[C@@H](C)CN([C@H](C)CO)C3=O)n(C)n1,.,.,.,.,.,-
CCCC(=O)Nc1ccc2c(c1)OC[C@H](C)N(Cc1ccccn1)C[C@@H](C)[C@@H](OC)CN(C)C2=O,.,.,.,.,.,-
NC1=NC[C@H](Cc2ccc(O)cc2)N1CCc1cccc(F)c1,-,-,-,-,-,-
CC(C)CN(CCNC(=O)CN1C(=O)CSc2ccc(S(=O)(=O)N3CCOCC3)cc21)CC(C)C,-,-,-,-,-,-
SMILES,Scp1 inh,DNMT1 block,SUMO1 PPI mod,LMPTP block,STEP block,CFTR F508del cor
CCN1CCN(C(=S)Nc2ccc(Cl)c(Cl)c2)CC1,-,-,-,-,-,-
CCOC(=O)C1=C(COc2ccccc2)NC(=O)NC1c1ccc(Br)cc1 (stereo unspecified),-,-,47,-,-,-
CCn1c(/C=C/Nc2ccccc2)[n+](CC)c2ccc(Cl)cc21,-,-,-,-,-,.
COCCNC(=O)C[C@H]1C=C[C@H](NC(=O)NC2CCCCC2)[C@H](CO)O1,.,.,.,.,.,-
COC1=CC(=O)c2nc(Cl)ccc2C1=O,.,85.0,44.9,-,-,-
COC(=O)C(C)N1C(=O)S/C(=C\c2ccc(-c3ccc(C(=O)O)cc3C)o2)C1=O (stereo unspecified),64,-,-,-,-,-
COc1ccc2c(c1OC)OCC2C (stereo unspecified),-,-,-,-,-,8.1
NC(=S)n1[nH]c(-c2ccc([N+](=O)[O-])cc2)c(N=Nc2cccc([N+](=O)[O-])c2)c1=O,73.6,-,87.6,57.5,-,-
O=C(NCc1nnnn1-c1ccc(Cl)cc1)C(=O)c1c[nH]c2ccccc12,.,-,-,-,-,11
Cc1ccn2cc(-c3ccc4c(c3)NC(=O)CO4)nc2c1,-,-,54,-,-,-
C[C@@H]1CN([C@H](C)CO)S(=O)(=O)c2ccc(C#CC3CCCC3)cc2O[C@H]1CN(C)Cc1cccnc1,.,.,.,.,.,-
Cn1c(CC(=O)NN)c(Sc2ccccc2)c2ccccc21,-,-,-,-,-,12
CN(CC1CCCO1)S(=O)(=O)c1ccc(C(=O)Nc2nnc(-c3ccccc3)o2)cc1 (stereo unspecified),-,-,-,-,-,8.2
CCC(=O)N(C)C[C@H]1Oc2cc(C#CC(C)C)ccc2S(=O)(=O)N([C@H](C)CO)C[C@@H]1C,.,.,.,.,.,-
O=c1c2c([N+](=O)[O-])cc([N+](=O)[O-])cc2sn1-c1ccc(Br)cc1,93.9,-,-,-,-,.
COc1ccc(N=C2NC(=O)/C(=C/c3ccc(O)c(OC)c3)S2)cc1,-,-,-,-,-,.
C=CC[n+]1c(/C=C2\C=Cc3cc(C)ccc3N2CC)ccc2ccccc21,-,-,-,-,-,-
COc1ccc(NC(=O)c2ccc(OCC3CCCO3)cc2)cc1OC (stereo unspecified),-,-,-,-,-,8.8
C[C@@H]1CN([C@H](C)CO)C(=O)c2cccc(NS(=O)(=O)c3ccccc3)c2O[C@@H]1CN(C)Cc1ccc(-c2ccccc2)cc1,.,.,.,.,.,-
C[C@H]1CCCCO[C@@H](CN(C)Cc2ccncc2)[C@@H](C)CN([C@@H](C)CO)C(=O)c2cc(NC(=O)Nc3ccc(C(F)(F)F)cc3)ccc2O1,.,.,.,.,.,-
CC1(N2CCCCC2)C(=O)c2ccccc2C1=O,-,-,-,-,-,-
O=Cc1cccc(OC(=O)/C=C/c2ccco2)c1,69.2,92.2,-,-,48.2,-
C[C@@H]1CN([C@@H](C)CO)C(=O)Cc2cc(NS(=O)(=O)c3cn(C)cn3)ccc2O[C@@H]1CN(C)C(=O)Nc1ccc2c(c1)OCO2,.,.,.,.,.,-
COc1ccc(-c2cnc3c(c2)C(=O)N([C@@H](C)CO)C[C@@H](C)[C@H](CN(C)C(=O)Cc2ccncc2)O3)cc1,.,.,.,.,.,-
O=c1oc2cc(O)ccc2c2oc3cc(O)ccc3c12,-,-,47.6,-,-,-
